Screens (PubChem)
The list is not random: actives were taken first. Their share in the collection is about 4.5%.
CHO parental Ca = counter-screen: ATP calcium response change in parental CHO cells | parental CHO-K1, ATP-induced calcium, Fluo-8 fluorescence | inhibition, % at 5.6 µM | 330,000 compounds, 0.63% hits | AID 463079;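 active means inhibition above that plate's mean sample inhibition plus 3 SD, cut at about 26% in these data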;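 further: 0% = ATP-challenged DMSO wells and 100% = DMSO wells without ATP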
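Material – parental CHO cells · Reagent – ATP stimulus · Compound – single nominal dose of 5.6 µM per compound · Detection – Fluo-8 fluorescence · Read-out basis – percent inhibition of calcium signal · Controls – ATP-challenged DMSO wells low, unchallenged DMSO wells high · Repeats – no replicates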
TAAR1 antagonist = antagonists of human TAAR1 | Q96RJ0 | CHO RD-HGA16 TAAR1, Fluo-8 calcium fluorescence, antagonist | inhibition, % at 3 µM | 360,000 compounds, 1.5% hits | AID 624466;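 active means inhibition above a per-plate cutoff, the mean inhibition of test compounds on that plate plus 3 SD, cut at about 49% in these data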;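 further: 0% = DMSO plus EC80 beta-PEA response and 100% = DMSO alone without agonist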
Target sequence (Q96RJ0 whole entry, looked up): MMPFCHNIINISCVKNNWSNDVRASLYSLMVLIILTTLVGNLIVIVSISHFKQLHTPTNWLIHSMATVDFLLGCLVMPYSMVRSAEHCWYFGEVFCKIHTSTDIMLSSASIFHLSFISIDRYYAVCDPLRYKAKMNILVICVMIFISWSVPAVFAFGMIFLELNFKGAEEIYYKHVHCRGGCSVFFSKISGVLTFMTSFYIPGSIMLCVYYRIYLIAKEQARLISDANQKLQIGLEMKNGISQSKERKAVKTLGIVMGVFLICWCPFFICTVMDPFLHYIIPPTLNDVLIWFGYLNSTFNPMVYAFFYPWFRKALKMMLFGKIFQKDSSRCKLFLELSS
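System: CHO RD-HGA16 cells bearing hTAAR1. Reagent: EC80 β-phenethylamine stimulus. Schedule: seeding 17-24 h prior, 75-min 37 °C, 30-min RT dye loading. Signal: Fluo-8 intracellular calcium dye fluorescence, real-time kinetic reads. Read-out: % inhibition from peak post-agonist over basal fluorescence ratio. Benchmarks: vehicle wells and EC80 agonist wells. Replicates: n of 1.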
GPR7 antag = antagonists of human GPR7 (neuropeptides B/W receptor 1) | P48145 | GPR7-expressing cells, fluorescence antagonist assay | inhibition, % at 4.4 µM | 290,000 compounds, 1.1% hits | AID 1861; in the data active means inhibition above about 16%, passing the limit was not always enough;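 further: cells stimulated with the agonist NPW; 0% = agonist with vehicle and 100% = vehicle without agonist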
Target sequence (P48145 whole entry, looked up): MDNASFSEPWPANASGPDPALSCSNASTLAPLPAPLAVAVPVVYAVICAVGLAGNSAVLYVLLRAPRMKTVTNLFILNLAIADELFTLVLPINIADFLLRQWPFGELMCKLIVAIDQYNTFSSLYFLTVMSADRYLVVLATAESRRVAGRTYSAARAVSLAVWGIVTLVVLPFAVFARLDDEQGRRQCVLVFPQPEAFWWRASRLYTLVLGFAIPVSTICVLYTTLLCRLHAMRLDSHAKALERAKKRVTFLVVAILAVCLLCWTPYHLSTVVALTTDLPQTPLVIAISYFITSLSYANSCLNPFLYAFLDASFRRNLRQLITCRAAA
TAAR1 agonist = agonists of human TAAR1; activation, % at 3 µM; CHO RD-HGA16 TAAR1, Fluo-8 calcium fluorescence; vehicle wells 0%, saturating PEA agonist 100%; 360,000 compounds, 0.99% hits; Q96RJ0;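 active means activation above the mean activation of all test compounds in the run plus 3 SD, cut at about 38% in these data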
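Benchmarks: low control DMSO, high control PEA (EC100); System: CHO RD-HGA16 cells carrying human TAAR1 plus Gα16; Detection: Fluo-8 fluorescence, 5 s baseline then 140 s kinetic read; Schedule: 17-24 h plating, Fluo-8 75 min 37 °C, 30 min RT; Read-out basis: % activation from peak over basal fluorescence ratio, DMSO-to-PEA scaled.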
OX1R antag-1 = antagonists of human orexin 1 receptor (OX1R); OX1R-expressing cells, FRET antagonist read-out; inhibition, % at 6.6 µM; 330,000 compounds, 1.8% hits; AID 485270; in the data active means inhibition mostly above about 38%, no sharp cut-off; inactive means mostly below about 40%;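 further: 0% = agonist challenge alone and 100% = reference antagonist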
OX1R antag-2 = antagonists of human orexin 1 receptor; O43613; CHO/OX1R cells, Fluo-8 calcium fluorescence, orexin A; inhibition, % at 5 µM; 330,000 compounds, 0.43% hits; AID 434989;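 active means inhibition above its plate's threshold, mean inhibition of all tested compounds on the plate plus 3 SD, cut at about 37% in these data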;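 further: 0% = orexin A challenge wells and 100% = SB-334867-A antagonist wells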
OX1R HTRF conf = OX1R (human) antagonism, HTRF confirmed; OX1R-expressing cells, HTRF antagonist assay; inhibition, % at 6.6 µM; AID 492964; shares compounds with OX1R antag-1; 1,800 compounds, 49% hits; in the data active means inhibition above about 55%;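 further: CHO cells expressing OX1R stimulated with orexin A at about EC80; 0% = agonist challenge alone and 100% = reference antagonist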
CHO-K1 HTRF = counter-screen for OX1R antagonists: effect in parental CHO-K1 cells; shares compounds with OX1R antag-1; HTRF counterscreen; inhibition, % at 6.6 µM; 1,800 compounds, 48% hits; AID 493232; in the data active means inhibition above about 17%;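 further: 0% = agonist challenge with vehicle and 100% = vehicle alone without agonist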
The depositor's hits bear a star.

What do the screens show for `CN(CCCC(=O)NC1CC(C)(C)NC(C)(C)C1)S(=O)(=O)c1ccc([N+](=O)[O-])cc1`?
CHO parental Ca: -11; TAAR1 antagonist: 2; GPR7 antag: -3; TAAR1 agonist: 7; OX1R antag-1: 79*; OX1R antag-2: -5; OX1R HTRF conf: 45; CHO-K1 HTRF: 59*

Results for Cc1nn(C)cc1S(=O)(=O)Nc1ccc(C(F)(F)F)cc1 ?
CHO parental Ca: -5; TAAR1 antagonist: 5; GPR7 antag: -6; TAAR1 agonist: 1; OX1R antag-1: 11; OX1R antag-2: -5

How did Cc1[nH]n(-c2ccccc2)c(=O)c1/C=N/Nc1nncc(-c2ccccc2)n1 do in these assays?
CHO parental Ca: -14; TAAR1 antagonist: 0; GPR7 antag: 0; TAAR1 agonist: -1; OX1R antag-1: 80*; OX1R antag-2: 2; OX1R HTRF conf: 24; CHO-K1 HTRF: 10

Results for O=C(COC(=O)c1ccc([N+](=O)[O-])o1)c1ccccc1 ?
CHO parental Ca: -7; TAAR1 antagonist: 7; GPR7 antag: -7; TAAR1 agonist: 3; OX1R antag-1: 29; OX1R antag-2: -11

What do the screens show for `CCCSc1cc(NCCOC(C)=O)c([N+](=O)[O-])c2nonc12`?
CHO parental Ca: -11; TAAR1 antagonist: -10; GPR7 antag: 8; TAAR1 agonist: -1; OX1R antag-1: 82*; OX1R antag-2: -7; OX1R HTRF conf: 39; CHO-K1 HTRF: 61*

Results for Cc1ccsc1C(=O)OCC(=O)NCCNC(=O)COC(=O)c1sccc1C ?
CHO parental Ca: -16; TAAR1 antagonist: -9; TAAR1 agonist: 2; OX1R antag-1: 22; OX1R antag-2: -14

What do the screens show for `O=[N+]([O-])C1=CC=C2C(=NC3(CCCCC3)N2O)C1=NCCO`?
CHO parental Ca: -6; TAAR1 antagonist: 3; GPR7 antag: -6; TAAR1 agonist: 1; OX1R antag-1: 83*; OX1R antag-2: -2; OX1R HTRF conf: 73*; CHO-K1 HTRF: 112*

How did O=C(NCCCN1CCOCC1)c1cc2cc(Br)ccc2oc1=O do in these assays?
CHO parental Ca: -20; TAAR1 antagonist: 5; GPR7 antag: 3; TAAR1 agonist: 10; OX1R antag-1: 124*; OX1R antag-2: -18; OX1R HTRF conf: 42; CHO-K1 HTRF: 41*

How did C/C(=C\C(=O)c1ccncc1)Nc1ccccc1O do in these assays?
CHO parental Ca: 3; TAAR1 antagonist: 20; GPR7 antag: 8; TAAR1 agonist: 3; OX1R antag-1: 91*; OX1R antag-2: 0; OX1R HTRF conf: 24; CHO-K1 HTRF: 7

How did CC1=C(C(=O)N(C(C)C)C(C)C)CC(CC(=O)NCc2cccs2)C(=O)N1CCC1=CCCCC1 (stereo not drawn) do in these assays?
TAAR1 antagonist: 7; TAAR1 agonist: -1

What do the screens show for `CC1CC(C)CN(S(=O)(=O)c2ccc(C(=O)NCc3ccc4c(c3)OCO4)cc2)C1` (stereo not drawn)?
CHO parental Ca: -6; TAAR1 antagonist: 15; GPR7 antag: 4; TAAR1 agonist: 1; OX1R antag-1: 3; OX1R antag-2: -17

Results for Cc1c(=O)n(OCc2ccccc2)c2ccccc2[n+]1[O-] ?
CHO parental Ca: -18; TAAR1 antagonist: -15; GPR7 antag: -8; TAAR1 agonist: 11; OX1R antag-1: 103*; OX1R antag-2: -27; OX1R HTRF conf: 52; CHO-K1 HTRF: 25*

What do the screens show for `COc1ccc(-c2ccc3c(n2)CCCN3S(=O)(=O)c2ccc(OC)cc2)cc1`?
TAAR1 antagonist: 20; TAAR1 agonist: 2

What do the screens show for `CC(=O)N1CCN(c2ccc(C(N)=O)cc2[N+](=O)[O-])CC1`?
CHO parental Ca: -2; TAAR1 antagonist: -5; GPR7 antag: -1; TAAR1 agonist: 1; OX1R antag-1: 81*; OX1R antag-2: 8; OX1R HTRF conf: 27; CHO-K1 HTRF: 30*

What do the screens show for `CC1CN(C(=O)/C=C/c2ccc([N+](=O)[O-])s2)CC(C)O1` (stereo not drawn)?
CHO parental Ca: -34; TAAR1 antagonist: 4; GPR7 antag: -5; TAAR1 agonist: 0; OX1R antag-1: 126*; OX1R antag-2: -26; OX1R HTRF conf: 65*; CHO-K1 HTRF: 75*

How did O=C(N/N=C/c1ccccn1)c1cc([N+](=O)[O-])cc([N+](=O)[O-])c1 do in these assays?
CHO parental Ca: 13; TAAR1 antagonist: -2; GPR7 antag: 9; TAAR1 agonist: 7; OX1R antag-1: 91*; OX1R antag-2: 16; OX1R HTRF conf: 59*; CHO-K1 HTRF: 42*

What do the screens show for `O=C(NCCN1CCOCC1)c1ccc([N+](=O)[O-])cc1[N+](=O)[O-]`?
CHO parental Ca: -10; TAAR1 antagonist: 11; GPR7 antag: 0; TAAR1 agonist: 7; OX1R antag-1: 179*; OX1R antag-2: -13; OX1R HTRF conf: 73*; CHO-K1 HTRF: 81*

What do the screens show for `COC(=O)c1sccc1NC(=O)COc1ccccc1Cl`?
CHO parental Ca: -35; TAAR1 antagonist: 28; GPR7 antag: 0; TAAR1 agonist: 2; OX1R antag-1: 79*; OX1R antag-2: -101; OX1R HTRF conf: 56*; CHO-K1 HTRF: 6

How did NC(=O)c1cc[n+](Cc2ccc([N+](=O)[O-])cc2)cc1 do in these assays?
CHO parental Ca: 3; TAAR1 antagonist: 13; GPR7 antag: -8; TAAR1 agonist: 2; OX1R antag-1: 52; OX1R antag-2: 10

What do the screens show for `COC(=O)C(CC(=O)c1ccc(Br)cc1)n1ccnc1` (stereo not drawn)?
GPR7 antag: -8

How did Oc1ccc2ccccc2c1/C=N/Nc1ccccc1 do in these assays?
CHO parental Ca: 1; TAAR1 antagonist: 1; GPR7 antag: -4; TAAR1 agonist: 0; OX1R antag-1: -1; OX1R antag-2: 0

What do the screens show for `COc1cc(OC)cc(-c2c(Sc3ccccc3)c3cc(-c4ccc(OC)nc4)ccc3n2C)c1`?
TAAR1 antagonist: -14; TAAR1 agonist: 1

How did Cc1ccc(OCCSc2nc3ncnc(N)c3[nH]2)cc1 do in these assays?
CHO parental Ca: -10; TAAR1 antagonist: 1; GPR7 antag: -3; TAAR1 agonist: 5; OX1R antag-1: 99*; OX1R antag-2: -21; OX1R HTRF conf: 22; CHO-K1 HTRF: -2
